HSF1 inhib: HSF1 inhibitors in luciferase reporter cells, primary screen, cell-based, NIH3T3, luminescence; NIH3T3-HGL HSE-luciferase, MG132-induced, luminescence 8 h; stronger effect = lower value; activity change, negative = inhibition, % at 7.5 µM (by protocol); 300,000 compounds, 0.77% hits; AID 2098, 2009;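 active means more than half of replicate wells show activity change below -50%, luminescence cut by over half; inconclusive means some wells, but at most half, below -50%; inactive means no replicate well below -50%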;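 further: luciferase reports HSF-1 transcriptional activity via heat shock element; 0% = median of DMSO wells and -100% = zero luminescence signal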
HCV core dimer: inhibitors of HCV core protein dimerization, primary screen, biochemical, TR-FRET, high-throughput. TR-FRET GST/Flag-core106 dimerization, 1536-well. inhibition, % at 5 µM. 300,000 compounds, 0.33% hits;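 active means inhibition above the mean of all tested compounds plus 3 SD, set per screening campaign, cut at about 45% in these data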
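Material: Tagged HCV core106 pair (GST and Flag) | Amount: GST-core106 13.5 nM, Flag-core106 17 nM | Medium: KF-containing HEPES buffer, pH 7.45, DTT, CHAPS, BSA | Reagent: Eu donor and XL665 acceptor anti-tag antibodies | Schedule: 4 h at 22.5 °C | Technique: Time-resolved FRET, ex 340 nm, em 617 and 671 nm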
HSF1 activator: HSF-1 activators, primary screen, NIH3T3-HGL cells, MG132 stress, luminescence, single point; NIH3T3-HGL HSF-1 luciferase reporter, 8 h; 100% = twice DMSO control signal; activation, % at 9 µM; 300,000 compounds, 1.7% hits; AID 504408, 2011;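 active means mean replicate activation of at least 50% with a set share of replicates each reaching 50%; inconclusive means only one of those two conditions met; inactive means mean below 50% and too few replicates reaching it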;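 further: 0% = median of the neutral control wells and 100% = twice that signal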
AI-2 QS modul: Vibrio harveyi AI-2 quorum sensing modulators, primary screen, JMH597 strain, luminescence/OD600 ratio; 300,000 compounds, 0.4% hits; activity change, % at 7.5 µM; Vibrio harveyi JMH597 AI-2 luminescence/OD600 ratio, 9 h; stronger effect = lower value; strain lacks LuxN and CqsS sensors; 0 = neutral-control median; in the data active means activity change below about -75%, passing the limit was not always enough; inconclusive means no clear call, values can overlap the other calls;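 further: luminescence divided by OD600 gain over 9 h not by final OD600 alone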
PHOSPHO1 inh: PubChem AID 1565. 290,000 compounds, 1.1% hits. recombinant PHOSPHO1, absorbance phosphatase assay. inhibition, % at 13.3 µM; in the data active means inhibition above about 60%
Target sequence (Q8TCT1 whole entry, looked up): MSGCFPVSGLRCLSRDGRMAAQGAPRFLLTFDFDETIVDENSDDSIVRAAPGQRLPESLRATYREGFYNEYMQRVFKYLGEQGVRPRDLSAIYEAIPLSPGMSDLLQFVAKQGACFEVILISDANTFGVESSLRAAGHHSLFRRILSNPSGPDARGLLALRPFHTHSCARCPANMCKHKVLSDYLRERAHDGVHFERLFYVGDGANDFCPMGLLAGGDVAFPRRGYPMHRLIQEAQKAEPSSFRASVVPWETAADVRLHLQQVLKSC
ALR inh: inhibitors of human ALR sulfhydryl oxidase, primary screen, biochemical, H2O2 detection, HRP-luminol luminescence, single point | FAD-linked sulfhydryl oxidase ALR (Homo sapiens), P55789 | purified ALR, DTT oxidation | inhibition, % (no concentration beside the values) | 290,000 compounds, 3.8% hits | AID 485317, 2010;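 active means mean replicate inhibition above about 79%, with every replicate also reaching it, limit read from the data; inconclusive means only one of the two criteria met; inactive means mean below limit and not every replicate reaching it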
Target sequence (P55789 whole entry, looked up): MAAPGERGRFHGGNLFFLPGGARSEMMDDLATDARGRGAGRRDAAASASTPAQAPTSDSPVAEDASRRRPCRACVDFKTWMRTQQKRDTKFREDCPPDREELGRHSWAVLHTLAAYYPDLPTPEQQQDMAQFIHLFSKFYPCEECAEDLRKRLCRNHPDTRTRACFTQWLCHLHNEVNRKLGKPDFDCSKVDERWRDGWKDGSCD
Starred values were filed as active, the others as inactive; u = inconclusive; x = no result given. Most compounds without a hit are left out; they make up all but 6.8% or so of the library.

SMILES | HSF1 inhib | HCV core dimer | HSF1 activator | AI-2 QS modul | PHOSPHO1 inh | ALR inh
C=CCn1c(SCc2nc3sc(C(=O)O)c(C)c3c(=O)[nH]2)nnc1-c1ccc(C(C)(C)C)cc1 | 3 | 11 | -9 | -1 | 42 | 98*
COc1ccc(NC2CCCN(C(=O)c3cccnc3SC)C2)cc1OC (stereo not drawn) | 17 | -10 | 27 | 36 | 28 | 100*
COc1cc(/C=N/NC(=O)c2cncc(Br)c2)cc([N+](=O)[O-])c1O | u | -10 | -54 | -202* | 10 | 7
COc1ccc(-c2csc(Nc3ccc(S(=O)(=O)Nc4cc(C)on4)cc3)n2)cc1C | 1 | 26 | 4 | 22 | 44 | 99*
Oc1ccccc1N1CCN(c2nnnn2-c2ccccc2)CC1 | 11 | 2 | 10 | 33 | 16 | 99*
CCOC(=O)C(=O)NNc1ccc(Cl)cc1 | -8 | 0 | -30 | 13 | -2 | 100*
NC(CS(=O)O)C(=O)O (stereo not drawn) | -3 | 6 | -17 | -5 | x | 2
CCN(CC(=O)Nc1ccc(OC)cc1)C(=O)CCS(=O)(=O)c1ccc(C)cc1 | -2 | 2 | -1 | 22 | 38 | -4
C=CCOC(=O)C1=C(C)NC(SCC(=O)NC(=O)OCC)=C(C#N)C1c1cccnc1 (stereo not drawn) | -2 | -1 | -2 | 16 | 78* | 2
O=C(COc1ccc(Br)cc1)NCCN1CCCC1 | -1 | 4 | -5 | 2 | 34 | -12
Nc1nc(SCC(=O)c2cccc([N+](=O)[O-])c2)n[nH]1 | 6 | 3 | 16 | 4 | 1 | 83*
O=C(Nc1ccc(N=Nc2ccccc2)cc1)c1ccccc1Cl | 32 | -6 | 72* | 28 | 3 | x
O=S(=O)(Nc1nc2ccccc2nc1-[n+]1ccccc1)c1ccc(Cl)cc1 | -1 | -1 | -4 | 25 | -4 | 4
C/C(=N\NS(=O)(=O)c1ccc(C)c([N+](=O)[O-])c1)c1cc2ccccc2o1 | -6 | -3 | 17 | -1 | 79* | x
CCCc1cc(=O)n2[nH]c(C)c(-c3ccc(OC)cc3)c2n1 | 2 | 4 | 4 | -5 | 24 | 27
N/C(=C\C(=O)c1cc(Cl)ccc1O)C(Cl)(Cl)Cl | 128 | 1 | 209* | 13 | 15 | -1
O=C(/C=C/c1c(F)cccc1Cl)N1CCc2ccccc2C1 | 26 | 8 | 36 | -6 | 19 | -5
Cc1cc(C)n(NC(=S)NC2CCCCC2)c(=O)c1C#N | 6 | 3 | 1 | 21 | 21 | 13
CCc1nc2sc3ccccc3c(=O)c2c(=O)n1Cc1ccc(OC)cc1 | -65* | 8 | -64 | 9 | 51 | x
O=C(CCn1c(=S)oc2ccccc21)NC1CCCCCC1 | -71* | -1 | -77 | 6 | 32 | -9
CCCC12CN3CC(C)(CN(C1)C3c1ccco1)C2=O (stereo not drawn) | 0 | 0 | 23 | 4 | -2 | -5
Cc1cc(CNC(=O)C(C)Cc2ccccc2)nn1C (stereo not drawn) | -4 | -7 | 0 | 12 | -16 | -7
Cc1ccc(S(=O)(=O)N2CCC(NC(=O)c3cccnc3)CC2)cc1Cl | -1 | 13 | 0 | 47 | 46 | -10
CN=c1scc(C)n1/N=C/c1cc(Br)c(O)c(OC)c1 | 0 | -22 | -6 | 5 | -34 | 99*
CCCOc1ccc(Cl)cc1CNc1ccccc1 | 4 | -2 | 30 | -1 | 35 | 98*
SMILES | HSF1 inhib | HCV core dimer | HSF1 activator | AI-2 QS modul | PHOSPHO1 inh | ALR inh
O=C(Nc1ccc2c(c1)OCCO2)N1CCN(c2ccccc2)CC1 | -57* | -1 | -59 | 40 | 3 | 91*
CC(=O)Nc1ccc(S(=O)(=O)NCC(=O)OCC(=O)NCc2ccco2)cc1 | -4 | -1 | 0 | 16 | x | 5
COCc1cc(=O)[nH]c(Nc2nc3ccc(C)cc3o2)n1 | 171 | -7 | 210* | 15 | 6 | 4
c1ccc(SCc2nc(-c3ccncc3)no2)cc1 | 44 | 6 | 73* | -10 | 5 | -2
COc1ccc(Br)cc1CN1CCN(C(=O)c2ccco2)CC1 | 2 | -5 | -6 | 3 | 47 | -3
Oc1c(C=Nc2ccccc2)sc2ccccc12 | 11 | -25 | 20 | 3 | 10 | 18
O=C(c1cc2ccccc2oc1=O)N(c1ccccc1)C1C=CS(=O)(=O)C1 (stereo not drawn) | 1 | -4 | 1 | 21 | -6 | x
COc1ccc(-c2cc(-c3nnc(COC(=O)c4ccncc4)o3)c3ccccc3n2)cc1OC | -4 | 19 | 8 | 14 | 6 | -5
O=C(c1cccc(-c2ccccc2F)c1)N1CC[C@@H](N2CCC(O)CC2)[C@H](O)C1 | 7 | 4 | 15 | 13 | 38 | -9
C=CCOc1ccc(C=Nc2ccc(C)c(Cl)c2)c(O)c1 | 9 | 0 | 2 | 34 | 5 | -20
COc1ccc(Cn2c(-c3ccc(OC)cc3)n[nH]c2=S)cc1 | 2 | 1 | -2 | 10 | x | 95*
Cc1ccc(OCC(=O)Nc2ccccc2C(=O)N2CCCCC2)cc1 | -53* | -2 | -64 | 30 | 25 | -3
CCOc1ccc(C=NNC(=O)c2cccc3ccccc23)cc1OCC | -7 | x | -7 | x | x | x
Oc1ccc(Br)cc1-c1ccnn1-c1ccccc1 | 3 | 0 | 33 | 38 | 24 | 97*
CCOC(=O)c1c(NC(=O)/C=C/C(=O)O)sc(C)c1-c1ccc(C(C)(C)C)cc1 | 23 | 20 | 33 | 13 | 32 | 97*
Cc1ccc(-c2nn(-c3ccccc3)cc2CN(C)C(=O)CCC(=O)O)cc1C | -55* | 6 | -60 | 27 | -24 | 11
CCOc1cc(/C=C2\C(=O)N(c3nc(-c4ccc(Br)cc4)cs3)N=C2c2ccccc2)ccc1O | 11 | 55* | 9 | 22 | 41 | -1
Cc1cc(C)c(C)c(S(=O)(=O)N2CCC(C(=O)OCC(=O)NC3CCS(=O)(=O)C3)CC2)c1C (stereo not drawn) | x | x | x | x | x | -1
Cc1c(Cc2ccccc2)c(=O)oc2cc(OCc3nn[nH]n3)ccc12 | -7 | 33 | -9 | 36 | 8 | 98*
Cc1ccc(C(=O)Nc2ccc3c(c2)OCCO3)cc1 | -3 | x | -6 | 6 | 34 | -4
N#Cc1c(SCc2ccc(Cl)cc2)sc(C(=O)c2ccccc2)c1N | 1 | 3 | 3 | 12 | 89* | -7
CC12CCC(=O)N1C(C(=O)N1CCN(S(=O)(=O)c3ccc(F)c(F)c3)CC1)CS2 (stereo not drawn) | -2 | 2 | -20 | 17 | x | 0
Cc1ccc(-c2nnc(SCC(=O)Nc3ccccc3F)o2)cc1 | -54* | 0 | -60 | 8 | 2 | x
